According to publication PMC2669732 (Journal of Medicinal Chemistry, 2009):
Like-named read-outs stand apart in the source and are kept apart here.

Columns and labels:
EcIspF = target: T1, EcIspF (Escherichia coli, UniProt P62617); assay: SPR binding assay with immobilized EcIspF; details: for fold weaker binding than CMP: SPR KD comparison; for ΔG: ΔG = −RT ln Kd
T1 sequence (P62617 1-159): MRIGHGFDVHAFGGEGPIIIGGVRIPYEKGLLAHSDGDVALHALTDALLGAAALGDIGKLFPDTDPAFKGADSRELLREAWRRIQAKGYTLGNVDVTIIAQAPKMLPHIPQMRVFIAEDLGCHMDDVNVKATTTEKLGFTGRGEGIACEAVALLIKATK
Outline: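 E. coli IspF expressed in BL21(DE3), >95% pure, amine-coupled to CM5 chip (diluted to ~100 μg/mL final in 10 mM acetate pH 5.5) to 4500–5500 RU. Ligand series 0.1 μM–10 mM run at 10 °C, 30 μL/min, in 50 mM sodium phosphate pH 7, 2 mM MgCl2, 0.005% P20. Each injection in triplicate with 40 min buffer regeneration. Blank-subtracted steady-state RU fit to 1:1 Langmuir model.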

E. coli LpxC = details: cited from earlier work
LpxC = details: cited from earlier work
[1] = Δg = ΔG/N, N = number of non-hydrogen atoms, Table 5

| Compound | ΔG (EcIspF) [kcal/mol] | ligand efficiency (Δg) (EcIspF; [1]) [kJ·mol^−1/non-H atom] | ligand efficiency (Δg) (EcIspF) [kJ·mol^−1/non-H atom] | other results |
| --- | --- | --- | --- | --- |
| Nc1ccn([C@H]2O[C@@H](CO)[C@H]3OP(=O)(O)O[C@H]32)c(=O)n1 (mixture of isomers) [Compound 6] |  |  |  | fold weaker binding than CMP (EcIspF): about 20 fold |
| Nc1ccn(CC(CO)OCP(=O)(O)O)c(=O)n1.O.O (stereo in doubt) [CDV, [(2R)-1-(4-amino-2-oxo-pyrimidin-1-yl)-3-hydroxy-propan-2-yl] oxymethylphosphonic acid] | -1.81 | −0.42 |  |  |
| O=C(O)C1COC(c2ccccc2)=N1 (stereo not shown) [4,5 dihydro-2-phenyloxazole-4-carboxylic acid] |  |  |  | IC50 (E. coli LpxC): > 400 µM |
| Nc1ccn([C@@H]2O[C@H](COP(=O)(O)O)[C@@H](O)[C@@H]2O)c(=O)n1 [AraCMP] | -2.23 | −0.44 |  | fold weaker binding than CMP (EcIspF): 20 fold |
| Nc1ccn([C@@H]2O[C@H](COP(=O)(O)O)[C@@H](O)[C@H]2O)c(=O)n1 [CMP] | -3.941 | −0.79 | −0.79 |  |
| Nc1ccn([C@@H]2O[C@@H]3COP(=O)(O)O[C@H]3[C@H]2O)c(=O)n1 [Compound 7] | -3.929 | −0.82 |  |  |
| N[C@@H](Cc1c[nH]c2ccccc12)C(=O)NO [Compound 13, 2-amino-N-hydroxy-3-(1H-indol-3-yl)-propionimidic acid] |  | −2.04 | −2.04 |  |
| Nc1nc(=O)n([C@@H]2O[C@H](CO)[C@@H](O)[C@H]2O)cc1F [FLUC] | -3.489 | −0.81 | −0.81 |  |
| CC(=O)N[C@H]1[C@@H](OP(=O)(O)OP(=O)(O)OC[C@H]2O[C@@H](n3ccc(=O)[nH]c3=O)[C@H](O)[C@@H]2O)O[C@H](CO)[C@@H](O)[C@@H]1O [UDP-GlcNAc] |  |  |  | Km (LpxC; substrate of LpxC): > 20000 µM |
| UDP-3-acyl-GlcNAc |  |  |  | Km (LpxC; natural substrate of LpxC): 2.1 µM |
